According to ChEMBL document CHEMBL4014345, “Development of Selective Clk1 and -4 Inhibitors for Cellular Depletion of Cancer-Relevant Proteins” (J Med Chem, 2017):
Each block holds one compound with its values, some of them ahead of it. The source made the active and inactive calls. The calls are words filed in the database; no cut-off is given here.

What was measured:
[1] = target: T1, Dual specificity protein kinase CLK1 (Homo sapiens, UniProt P49759); assay: Inhibition of recombinant human GST-tagged Clk1 expressed in Escherichia coli at 100 nM using RS repeat substrate peptide after 15 mins in presence of [gamma-32]-ATP
Target sequence in this assay (P49759 whole entry, looked up): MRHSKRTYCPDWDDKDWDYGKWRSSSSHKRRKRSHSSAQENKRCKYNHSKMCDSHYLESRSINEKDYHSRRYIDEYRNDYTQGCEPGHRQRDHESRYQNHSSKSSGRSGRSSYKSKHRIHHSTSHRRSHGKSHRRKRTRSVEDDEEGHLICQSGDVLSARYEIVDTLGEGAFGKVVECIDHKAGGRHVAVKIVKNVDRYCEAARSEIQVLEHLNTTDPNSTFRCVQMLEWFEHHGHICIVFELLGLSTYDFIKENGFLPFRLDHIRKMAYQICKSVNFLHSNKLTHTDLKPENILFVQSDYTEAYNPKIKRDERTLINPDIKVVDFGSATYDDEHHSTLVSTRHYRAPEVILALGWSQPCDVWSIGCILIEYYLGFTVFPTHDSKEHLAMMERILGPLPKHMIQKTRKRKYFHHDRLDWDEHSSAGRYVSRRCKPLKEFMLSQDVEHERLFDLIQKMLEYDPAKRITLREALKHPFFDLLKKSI

[2] = target: T1, Dual specificity protein kinase CLK1; assay: Inhibition of recombinant human GST-tagged Clk1 expressed in Escherichia coli using RS repeat substrate peptide after 15 mins in presence of [gamma-32]-ATP
Target sequence in this assay (P49759 whole entry): as the sequence (P49759 whole entry, looked up) above

[3] = target: T2, Dual specificity protein kinase CLK1/CLK4 (Homo sapiens, UniProt Q9HAZ1+P49759); assay: Inhibition of CLK1/4 in human T24 cells assessed as down regulation of HDAC1 expression at 10 uM after 3 days by Western blot analysis relative to control; type: cell-based
How it was run: (§1)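 T24 or MDA-MB-231 cells were grown in DMEM to 70% confluency. The medium was replaced with compound diluted in DMEM, and cells were kept 3 days. Total protein was immunoblotted with monoclonal antibodies in 3% BSA/PBS against EGFR, p70S6K α, PARP-1, ERK2, HDAC1, CD44, PCNA and GRP94.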

[4] = target: T2, Dual specificity protein kinase CLK1/CLK4; assay: Inhibition of CLK1/4 in human T24 cells assessed as down regulation of HDAC1 expression at 15 uM after 3 days by Western blot analysis relative to control; type: cell-based; how it was run: as §1
[5] = target: T2, Dual specificity protein kinase CLK1/CLK4; assay: Inhibition of CLK1/4 in human MDA-MB-231 cells assessed as down regulation of EGFR expression after 3 days by Western blot analysis; type: cell-based; how it was run: as §1
[6] = target: T2, Dual specificity protein kinase CLK1/CLK4; assay: Inhibition of CLK1/4 in human MDA-MB-231 cells assessed as down regulation of S6 kinase expression at 10 uM after 3 days by Western blot analysis relative to control; type: cell-based; how it was run: as §1
[7] = target: T2, Dual specificity protein kinase CLK1/CLK4; assay: Inhibition of CLK1/4 in human T24 cells assessed as down regulation of EGFR expression after 3 days by Western blot analysis; type: cell-based; how it was run: as §1
[8] = target: T2, Dual specificity protein kinase CLK1/CLK4; assay: Inhibition of CLK1/4 in human MDA-MB-231 cells assessed as down regulation of EGFR expression at 10 uM after 3 days by Western blot analysis relative to control; type: cell-based; how it was run: as §1
T-24 = assay: Cytotoxicity against human T24 cells assessed as growth inhibition after 5 days by MTT assay; type: functional; settings: T-24, 120 h
How it was run: (§2)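 They were seeded at 5000 cells per well onto compound or DMSO (0.2% final). Plates were kept 5 days at 37 °C in 5% CO2 with no medium change, then read by MTT.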

MDA-MB-231 = assay: Cytotoxicity against human MDA-MB-231 cells assessed as growth inhibition after 5 days by MTT assay; type: functional; settings: MDA-MB-231, 120 h; how it was run: as §2
[9] = target: T2, Dual specificity protein kinase CLK1/CLK4; assay: Inhibition of CLK1/4 in human T24 cells assessed as down regulation of HDAC1 expression at 5 uM after 3 days by Western blot analysis relative to control; type: cell-based; how it was run: as §1
[10] = target: T2, Dual specificity protein kinase CLK1/CLK4; assay: Inhibition of CLK1/4 in human MDA-MB-231 cells assessed as down regulation of S6 kinase expression after 3 days by Western blot analysis; type: cell-based; how it was run: as §1
[11] = target: T2, Dual specificity protein kinase CLK1/CLK4; assay: Inhibition of CLK1/4 in human MDA-MB-231 cells assessed as down regulation of EGFR expression at 2.5 uM after 3 days by Western blot analysis relative to control; type: cell-based; how it was run: as §1
[12] = target: T2, Dual specificity protein kinase CLK1/CLK4; assay: Inhibition of CLK1/4 in human MDA-MB-231 cells assessed as down regulation of S6 kinase expression at 20 uM after 3 days by Western blot analysis relative to control; type: cell-based; how it was run: as §1
[13] = target: T2, Dual specificity protein kinase CLK1/CLK4; assay: Inhibition of CLK1/4 in human T24 cells assessed as down regulation of EGFR expression at 10 uM after 3 days by Western blot analysis relative to control; type: cell-based; how it was run: as §1
[14] = target: T2, Dual specificity protein kinase CLK1/CLK4; assay: Inhibition of CLK1/4 in human T24 cells assessed as down regulation of EGFR expression at 5 uM after 3 days by Western blot analysis relative to control; type: cell-based; how it was run: as §1
[15] = target: T2, Dual specificity protein kinase CLK1/CLK4; assay: Inhibition of CLK1/4 in human T24 cells assessed as down regulation of HDAC1 expression after 3 days by Western blot analysis; type: cell-based; how it was run: as §1
[16] = target: T2, Dual specificity protein kinase CLK1/CLK4; assay: Inhibition of CLK1/4 in human MDA-MB-231 cells assessed as down regulation of EGFR expression at 5 uM after 3 days by Western blot analysis relative to control; type: cell-based; how it was run: as §1
[17] = target: T2, Dual specificity protein kinase CLK1/CLK4; assay: Inhibition of CLK1/4 in human MDA-MB-231 cells assessed as down regulation of S6 kinase expression at 5 uM after 3 days by Western blot analysis relative to control; type: cell-based; how it was run: as §1
[18] = target: T2, Dual specificity protein kinase CLK1/CLK4; assay: Inhibition of CLK1/4 in human MDA-MB-231 cells assessed as down regulation of EGFR expression at 20 uM after 3 days by Western blot analysis relative to control; type: cell-based; how it was run: as §1
[19] = target: T2, Dual specificity protein kinase CLK1/CLK4; assay: Inhibition of CLK1/4 in human T24 cells assessed as down regulation of EGFR expression at 15 uM after 3 days by Western blot analysis relative to control; type: cell-based; how it was run: as §1
[20] = target: T2, Dual specificity protein kinase CLK1/CLK4; assay: Inhibition of CLK1/4 in human MDA-MB-231 cells assessed as down regulation of S6 kinase expression at 2.5 uM after 3 days by Western blot analysis relative to control; type: cell-based; how it was run: as §1
[21] = target: Dual specificity protein kinase CLK3 (Mus musculus) (UniProt O35492); assay: Inhibition of recombinant GST-tagged mouse CLK3 using GRSRSRSRSRSR as substrate at 1 uM after 30 mins in presence of [gamma-32P]-ATP by scintillation counting method
[22] = target: Dual specificity tyrosine-phosphorylation-regulated kinase 4 (Homo sapiens) (UniProt Q9NR20); assay: Inhibition of DYRK4 (unknown origin) using KKISGRLSPIMTEQ-NH2 as substrate at 1 uM after 15 mins in presence of [gamma-32P]-ATP
PBL = assay: Cytotoxicity against human PBL after 2 days by MTT assay; type: cell-based; settings: 48 h
How it was run: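 Cells plated at 30 000 per well with test compounds or DMSO control for 2 days, then MTT read-out. LC50 reported as the mean of at least two independent experiments.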

[23] = target: T3, Dual specificity tyrosine-phosphorylation-regulated kinase 1A (Homo sapiens, UniProt Q13627); assay: Inhibition of N-terminal His6-tagged recombinant human Dyrk1A expressed in Escherichia coli BL21 (DE3) using KKISGRLSPIMTEQ-NH2 as substrate at 1 uM after 15 mins in presence of [gamma-32]-ATP; settings: 0.25 h
[24] = target: Serine/threonine-protein kinase haspin (Homo sapiens) (UniProt Q8TF76); assay: Inhibition of MBP-Haspin (unknown origin) at 1 uM after 10 mins by TR-FRET assay
How it was run: (§3)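 Tested in a commercial kinase profiling panel at an ATP concentration of 100 μM. Data are the mean of duplicates that differed by less than 7%.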

[25] = target: SRSF protein kinase 1 (Homo sapiens) (UniProt Q96SB4); assay: Inhibition of SRPK1 (unknown origin) at 1 uM; how it was run: as §3
[26] = Cytotoxicity against HEK293 cells assessed as growth inhibition; type: cell-based; settings: human
How it was run: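 Cytotoxicity was tested in proliferating HEK293 cells with GI50 as the read-out. Data are the mean of at least two independent experiments.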

[27] = target: T1, Dual specificity protein kinase CLK1; assay: Inhibition of recombinant human GST-tagged Clk1 expressed in Escherichia coli at 1 uM using RS repeat substrate peptide after 15 mins in presence of [gamma-32]-ATP
Target sequence in this assay (P49759 whole entry, looked up): as above

[28] = target: Dual specificity protein kinase CLK4 (Mus musculus) (UniProt O35493); assay: Inhibition of recombinant GST-tagged mouse CLK4 using GRSRSRSRSRSR as substrate at 1 uM after 30 mins in presence of [gamma-32P]-ATP by scintillation counting method
HepG2 = assay: Cytotoxicity against human HepG2 cells assessed as growth inhibition after 5 days by MTT assay; type: functional; settings: HepG2, 120 h; how it was run: as §2
[29] = target: Dual specificity protein kinase CLK2 (Mus musculus) (UniProt O35491); assay: Inhibition of recombinant GST-tagged mouse CLK2 using GRSRSRSRSRSR as substrate at 1 uM after 30 mins in presence of [gamma-32P]-ATP by scintillation counting method
[30] = target: Myosin light chain kinase 2, skeletal/cardiac muscle (Homo sapiens) (UniProt Q9H1R3); assay: Inhibition of MLCK2 (unknown origin) at 1 uM after 15 mins; how it was run: as §3
[31] = target: Serine/threonine-protein kinase 17A (Homo sapiens) (UniProt Q9UEE5); assay: Inhibition of STK17A (unknown origin) at 1 uM after 15 mins; how it was run: as §3
[32] = target: Dual specificity tyrosine-phosphorylation-regulated kinase 3 (Homo sapiens) (UniProt O43781); assay: Inhibition of DYRK3 (unknown origin) using KKISGRLSPIMTEQ-NH2 as substrate at 1 uM after 15 mins in presence of [gamma-32P]-ATP
[33] = target: T3, Dual specificity tyrosine-phosphorylation-regulated kinase 1A; assay: Inhibition of N-terminal His6-tagged recombinant human Dyrk1A expressed in Escherichia coli BL21 (DE3) using KKISGRLSPIMTEQ-NH2 as substrate after 15 mins in presence of [gamma-32]-ATP
[34] = target: SRSF protein kinase 2 (Homo sapiens) (UniProt P78362); assay: Inhibition of SRPK2 (unknown origin) at 1 uM; how it was run: as §3
[35] = target: Dual specificity tyrosine-phosphorylation-regulated kinase 1B (Homo sapiens, UniProt Q9Y463); assay: Inhibition of full length recombinant GST-tagged human DYRK1B expressed in baculovirus using KKISGRLSPIMTEQ-NH2 as substrate at 1 uM after 15 mins
THP-1 = assay: Cytotoxicity against human THP1 cells assessed as growth inhibition after 5 days by MTT assay; type: functional; settings: THP-1, 120 h; how it was run: as §2
T47D = assay: Cytotoxicity against human T47D cells assessed as growth inhibition after 5 days by MTT assay; type: functional; settings: 120 h; how it was run: as §2

Sequence of Dual specificity protein kinase CLK3 (Mus musculus) (O35492 whole entry): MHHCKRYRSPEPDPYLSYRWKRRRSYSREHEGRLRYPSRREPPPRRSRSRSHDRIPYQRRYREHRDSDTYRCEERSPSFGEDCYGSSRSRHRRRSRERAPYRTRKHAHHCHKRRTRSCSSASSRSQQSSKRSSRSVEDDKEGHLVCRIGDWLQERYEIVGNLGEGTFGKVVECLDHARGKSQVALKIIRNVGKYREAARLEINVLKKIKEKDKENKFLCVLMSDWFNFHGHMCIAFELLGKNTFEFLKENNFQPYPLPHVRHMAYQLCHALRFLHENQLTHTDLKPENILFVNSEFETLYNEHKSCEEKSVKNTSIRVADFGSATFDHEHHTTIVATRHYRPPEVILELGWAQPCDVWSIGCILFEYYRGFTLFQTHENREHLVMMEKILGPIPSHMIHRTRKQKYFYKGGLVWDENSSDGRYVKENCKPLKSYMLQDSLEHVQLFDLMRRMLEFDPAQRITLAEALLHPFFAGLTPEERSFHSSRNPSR
Sequence of SRSF protein kinase 1 (Homo sapiens) (Q96SB4 whole entry): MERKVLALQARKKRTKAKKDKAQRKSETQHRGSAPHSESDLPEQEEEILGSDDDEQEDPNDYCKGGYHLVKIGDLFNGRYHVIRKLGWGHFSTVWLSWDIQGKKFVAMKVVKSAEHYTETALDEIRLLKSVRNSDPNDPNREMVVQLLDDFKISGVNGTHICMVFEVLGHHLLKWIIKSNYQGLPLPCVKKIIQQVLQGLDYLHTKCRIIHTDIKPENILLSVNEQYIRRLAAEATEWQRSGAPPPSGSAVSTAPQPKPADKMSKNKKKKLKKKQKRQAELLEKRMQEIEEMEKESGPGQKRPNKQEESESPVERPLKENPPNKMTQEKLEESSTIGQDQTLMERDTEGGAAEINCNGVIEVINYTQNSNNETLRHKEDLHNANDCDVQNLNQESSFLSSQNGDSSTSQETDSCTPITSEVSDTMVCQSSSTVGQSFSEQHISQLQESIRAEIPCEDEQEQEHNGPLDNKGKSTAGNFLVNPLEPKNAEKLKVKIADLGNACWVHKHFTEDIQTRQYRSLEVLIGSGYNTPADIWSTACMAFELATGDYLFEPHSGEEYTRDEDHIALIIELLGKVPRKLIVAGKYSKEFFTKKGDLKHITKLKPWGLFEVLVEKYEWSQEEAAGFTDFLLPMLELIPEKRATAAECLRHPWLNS
Sequence of Dual specificity tyrosine-phosphorylation-regulated kinase 3 (Homo sapiens) (O43781 whole entry): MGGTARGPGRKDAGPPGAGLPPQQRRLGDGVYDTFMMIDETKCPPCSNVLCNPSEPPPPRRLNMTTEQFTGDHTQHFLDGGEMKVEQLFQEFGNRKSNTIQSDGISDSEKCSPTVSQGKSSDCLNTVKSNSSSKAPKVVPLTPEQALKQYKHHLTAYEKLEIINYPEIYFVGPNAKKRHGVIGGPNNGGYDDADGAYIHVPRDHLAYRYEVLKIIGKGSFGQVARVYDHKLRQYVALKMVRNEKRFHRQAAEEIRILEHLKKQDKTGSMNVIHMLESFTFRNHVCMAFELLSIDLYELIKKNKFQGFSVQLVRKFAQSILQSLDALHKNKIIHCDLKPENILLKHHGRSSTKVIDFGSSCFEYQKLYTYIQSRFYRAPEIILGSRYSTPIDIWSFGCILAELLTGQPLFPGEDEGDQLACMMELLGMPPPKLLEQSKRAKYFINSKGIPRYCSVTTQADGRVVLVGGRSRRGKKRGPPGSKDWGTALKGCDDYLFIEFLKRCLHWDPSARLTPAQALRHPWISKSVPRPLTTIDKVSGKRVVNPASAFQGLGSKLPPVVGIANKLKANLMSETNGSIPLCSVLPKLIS
Sequence of Dual specificity protein kinase CLK2 (Mus musculus) (O35491 whole entry, looked up): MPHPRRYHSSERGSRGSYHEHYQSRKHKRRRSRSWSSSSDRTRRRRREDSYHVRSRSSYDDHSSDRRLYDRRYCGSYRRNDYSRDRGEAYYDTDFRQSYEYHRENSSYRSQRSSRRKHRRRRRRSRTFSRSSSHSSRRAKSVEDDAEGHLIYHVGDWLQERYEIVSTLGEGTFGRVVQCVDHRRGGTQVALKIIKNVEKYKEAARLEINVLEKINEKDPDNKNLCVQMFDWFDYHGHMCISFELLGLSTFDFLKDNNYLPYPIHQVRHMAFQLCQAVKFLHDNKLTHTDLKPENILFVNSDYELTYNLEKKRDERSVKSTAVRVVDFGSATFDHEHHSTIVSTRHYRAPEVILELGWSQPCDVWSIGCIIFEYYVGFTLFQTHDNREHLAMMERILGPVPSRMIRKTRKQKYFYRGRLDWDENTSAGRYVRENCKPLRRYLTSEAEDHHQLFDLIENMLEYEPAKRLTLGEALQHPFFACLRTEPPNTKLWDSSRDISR
Sequence of Dual specificity protein kinase CLK4 (Mus musculus) (O35493 whole entry, looked up): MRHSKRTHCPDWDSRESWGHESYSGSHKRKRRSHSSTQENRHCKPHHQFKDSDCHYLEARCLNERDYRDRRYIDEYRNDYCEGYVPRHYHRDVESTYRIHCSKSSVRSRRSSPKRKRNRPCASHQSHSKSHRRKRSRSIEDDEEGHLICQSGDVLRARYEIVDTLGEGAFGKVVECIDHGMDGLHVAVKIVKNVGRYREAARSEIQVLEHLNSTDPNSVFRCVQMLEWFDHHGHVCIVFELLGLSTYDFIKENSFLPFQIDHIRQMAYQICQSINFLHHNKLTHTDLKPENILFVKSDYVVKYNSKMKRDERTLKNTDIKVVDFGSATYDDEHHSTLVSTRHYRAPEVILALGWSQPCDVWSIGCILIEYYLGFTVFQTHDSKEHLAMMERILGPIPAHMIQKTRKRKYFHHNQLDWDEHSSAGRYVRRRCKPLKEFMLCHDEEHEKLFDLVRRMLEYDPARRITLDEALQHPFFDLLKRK
Sequence of Dual specificity tyrosine-phosphorylation-regulated kinase 1B (Q9Y463 whole entry, looked up): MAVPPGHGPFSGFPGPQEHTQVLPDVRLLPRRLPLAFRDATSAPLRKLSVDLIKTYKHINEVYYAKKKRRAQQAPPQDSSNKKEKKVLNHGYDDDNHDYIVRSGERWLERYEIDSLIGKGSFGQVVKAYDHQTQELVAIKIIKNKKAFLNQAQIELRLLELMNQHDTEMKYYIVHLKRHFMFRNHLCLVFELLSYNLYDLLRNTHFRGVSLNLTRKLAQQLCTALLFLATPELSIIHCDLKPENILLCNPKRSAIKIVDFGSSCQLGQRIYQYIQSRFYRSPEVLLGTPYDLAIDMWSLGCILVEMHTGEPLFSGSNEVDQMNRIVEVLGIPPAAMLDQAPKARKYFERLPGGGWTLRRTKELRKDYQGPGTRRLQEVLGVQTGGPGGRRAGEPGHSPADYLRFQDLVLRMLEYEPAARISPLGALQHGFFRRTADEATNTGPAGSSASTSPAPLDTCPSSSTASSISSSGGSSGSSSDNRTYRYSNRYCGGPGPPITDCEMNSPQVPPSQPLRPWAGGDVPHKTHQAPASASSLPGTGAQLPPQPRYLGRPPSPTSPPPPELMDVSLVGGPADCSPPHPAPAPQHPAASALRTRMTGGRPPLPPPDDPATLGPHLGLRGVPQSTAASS
Sequence of Serine/threonine-protein kinase haspin (Homo sapiens) (Q8TF76 whole entry): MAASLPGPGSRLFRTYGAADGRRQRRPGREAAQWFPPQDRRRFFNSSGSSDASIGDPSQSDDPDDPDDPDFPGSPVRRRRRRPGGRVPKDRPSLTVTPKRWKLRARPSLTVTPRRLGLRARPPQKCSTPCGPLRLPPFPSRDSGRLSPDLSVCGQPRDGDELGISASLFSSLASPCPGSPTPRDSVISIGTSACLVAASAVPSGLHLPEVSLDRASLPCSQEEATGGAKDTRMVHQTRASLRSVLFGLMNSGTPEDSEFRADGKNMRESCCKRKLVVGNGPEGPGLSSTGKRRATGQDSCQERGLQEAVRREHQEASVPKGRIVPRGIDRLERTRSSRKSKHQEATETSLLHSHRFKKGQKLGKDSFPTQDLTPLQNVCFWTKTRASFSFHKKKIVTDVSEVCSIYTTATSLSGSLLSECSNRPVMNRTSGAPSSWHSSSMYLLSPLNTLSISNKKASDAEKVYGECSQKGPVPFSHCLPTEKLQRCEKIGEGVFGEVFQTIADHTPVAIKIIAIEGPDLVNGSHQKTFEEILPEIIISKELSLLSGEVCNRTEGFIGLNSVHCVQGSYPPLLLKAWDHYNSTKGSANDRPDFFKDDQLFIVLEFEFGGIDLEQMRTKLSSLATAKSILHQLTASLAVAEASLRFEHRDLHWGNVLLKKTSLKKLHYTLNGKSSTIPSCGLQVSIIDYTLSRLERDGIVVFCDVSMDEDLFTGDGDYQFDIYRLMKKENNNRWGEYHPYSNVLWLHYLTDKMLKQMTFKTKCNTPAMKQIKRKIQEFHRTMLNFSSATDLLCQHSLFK

SMILES: COc1ccc2sc(C(=O)N(C)Cc3ccc(F)cc3)cc2c1
- inhibition [1]: 28.7%

SMILES: COc1ccc2sc(C(=O)N(C)Cc3ccccn3)cc2c1
- inhibition [1]: 34.6%

SMILES: COc1ccc2sc(C(=O)NCCn3ccnc3)cc2c1
- inhibition [1]: 0%

SMILES: COc1ccc2sc(C(=O)NCCc3ccccc3)cc2c1
- IC50 [2]: 0.107 µM
- inhibition [1]: 50.7%

SMILES: COc1ccc2sc(C(=O)NCc3cccnc3)cc2c1
- inhibition [1]: 28.9%

SMILES: COC(=O)[C@@H](NC(=O)c1cc2cc(OC)ccc2s1)C(C)C
- inhibition [1]: 18.8%

SMILES: COc1ccc2sc(C(=O)N(C)Cc3cccc(C)c3)cc2c1
- inhibition [1]: 25.9%

SMILES: COc1ccc2sc(C(=O)N(C)Cc3ccccc3)cc2c1
- inhibition [21]: 44%
- inhibition [22]: inactive
- LC50 (PBL): > 30 µM
- IC50 [2]: 0.045 µM
- inhibition at 1 µM [23]: 54%
- inhibition [24]: 12%
- inhibition [25]: 4%
- GI50 (T-24): 2.7 µM
- GI50 (MDA-MB-231): 24.2 µM
- GI50 [26]: > 30 µM
- inhibition [1]: 70.6%
- inhibition [27]: 81%
- inhibition [28]: 101%
- GI50 (HepG2): 3.7 µM
- inhibition [29]: 73%
- inhibition [30]: inactive
- inhibition [31]: 23%
- inhibition [32]: inactive
- IC50 [33]: 0.52 µM
- inhibition [34]: 10%
- inhibition [35]: 58%
- GI50 (THP-1): > 30 µM
- GI50 (T47D): 28.8 µM

SMILES: COc1ccc2sc(C(=O)N[C@@H](C)C(=O)O)cc2c1
- inhibition [1]: 0%

SMILES: COc1ccc2sc(C(=O)N(C)CCn3ccnc3)cc2c1
- inhibition [1]: 9.4%

SMILES: COc1ccc2sc(C(=O)N3CCCCC3)cc2c1
- inhibition [1]: 0%

SMILES: COc1ccc2sc(C(=O)N(C)CCc3ccccc3)cc2c1
- inhibition [1]: 32.9%

Now from value to compound, other results behind:

- inhibition [1]: 6%
SMILES: COc1ccc2sc(C(=O)N[C@H](C)C(C)(C)C)cc2c1

- inhibition [1]: 25%
SMILES: COc1ccc2sc(C(=O)NC3CC3)cc2c1

- inhibition [1]: 23.5%
SMILES: COc1ccc2sc(C(=O)NCc3ccc(F)cc3)cc2c1

- inhibition [3]: 16.1%
- inhibition [4]: 0%
- IC50 [5]: > 20 µM
- inhibition [6]: 8%
- IC50 [7]: > 15 µM
- inhibition [8]: 30.9%
- inhibition [9]: 13.7%
- inhibition [1]: 33.9%
- IC50 [10]: > 20 µM
- inhibition [11]: 13.1%
- inhibition [12]: 10.9%
- inhibition [13]: 32.9%
- inhibition [14]: 26%
- IC50 [15]: > 15 µM
- inhibition [16]: 36.7%
- inhibition [17]: 7.8%
- inhibition [18]: 25.1%
- inhibition [19]: 36.6%
- inhibition [20]: 0%
SMILES: COc1ccc2sc(C(=O)NCc3cccc(F)c3)cc2c1
- GI50 (T-24): > 40 µM
- GI50 (MDA-MB-231): > 40 µM

- inhibition [1]: 0.5%
SMILES: COc1ccc2sc(C(=O)NCC(=O)O)cc2c1

- inhibition [1]: 39.8%
SMILES: COc1ccc2sc(C(=O)NCC(F)(F)F)cc2c1
